TWEAK-Fn14 inh: TWEAK-Fn14 signaling inhibition | TWEAK-stimulated Fn14 reporter cells, luciferase luminescence, 8 h | 2% of 360,000 active | inhibition, % at 10 µM | AID 1159606; in the data active = inhibition above about 50%
Xi reactivation: X-chromosome reactivation activator; 0.055% of 360,000 active; activation, % at 7.58 µM; XiGFP mouse fibroblasts, % GFP-positive cells imaging, 3 d; cells co-treated with 5-aza-dC sensitizer; scaled so ellipticine positive control = 100%;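 active = mean normalized replicate activation at least 10% and every replicate at or above 10%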
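Assay system: SV40-immortalized XiGFP fibroblast cells, line 68-5-11; buffer or medium: DMEM plus 5-aza-dC sensitizer; compound: one concentration, pinned; timing: compounds 3 days, fix/stain 15 min at room temperature; benchmarks: positive control ellipticine, 6 µM final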
CaV13 ICDI inh: Disruptors of the CACNA1D IQ motif to Ca2+-dependent inactivation inhibitor domain association, primary screening, Förster resonance energy transfer in intact living …. AID 743397. inhibition, % at 12.3 µM. 0.098% of 340,000 active. HEK cells, CFP/YFP FRET ICDI-IQ, plate reader, 10 min; percent FRET-ratio fall versus neutral wells;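 active = mean replicate inhibition of at least 30% and at least 1% of replicates passing that level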
TROY NFkB inh: TROY signaling inhibition. 0.98% of 360,000 active. inhibition, % at 10 µM. Q293 LMP1-TROYcd NF-kB luciferase reporter, 4 h. AID 1347056;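 active = compounds whose plate-normalised and pattern-corrected inhibition of the luciferase reporter signal at the single screening dose is 50% or more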
LGR2 inh: blocks bursicon-induced cAMP signaling via Drosophila LGR2; inhibition, % at 9.99 µM; HEK293 LGR2, CRE-luciferase, bursicon-stimulated, 4 h; 0.35% of 380,000 active;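 active = drop in luminescence signal, shown as inhibition above about 50% in the replicate tests, limit read from the data, passing the limit was not always enough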;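 note: agonist challenge used bursicon conditioned medium at about half maximal strength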
Of the large screens only hits and unclear results are named; the others gave an inactive call. This is a sample that favours compounds with a hit; in the whole collection about 2% have one here.

C[C@H](CO)N1C[C@H](C)[C@H](CN(C)C(=O)c2ccncc2)Oc2cc(C3=CCCC3)ccc2S1(=O)=O	none (no result: TWEAK-Fn14 inh, CaV13 ICDI inh, TROY NFkB inh)
CC(C)Cc1ccc(C(=O)NCCOc2ccccc2)o1	TWEAK-Fn14 inh 50.8
CC(C)[C@H]1C(=O)N[C@@H](c2ccccc2)CC=CC[C@H](C)Oc2ccccc2C(=O)N1C (mixture of isomers)	none (no result: TWEAK-Fn14 inh, CaV13 ICDI inh, TROY NFkB inh, LGR2 inh)
COCCn1c(C)cc(C2=NNC(=Nc3ccccc3)SC2)c1C	TWEAK-Fn14 inh 76.4, TROY NFkB inh 82.0 (no result: Xi reactivation, CaV13 ICDI inh, LGR2 inh)
COc1ccc(S(=O)(=O)N2CCCC2C(=O)Nc2ccc(C)cc2)cc1 (configuration not stated)	none (no result: Xi reactivation, LGR2 inh)
Cc1noc(C)c1NC(=O)Nc1ccc2c(c1)CC(=O)N([C@@H](C)CO)C[C@@H](C)[C@H](CN(C)Cc1ccc(Cl)c(Cl)c1)O2	none (no result: TWEAK-Fn14 inh, CaV13 ICDI inh, TROY NFkB inh)
O=C(COc1ccc(CO)cc1Cl)Nc1ccc(F)cc1	TWEAK-Fn14 inh 63 (no result: Xi reactivation, LGR2 inh)
CC(=O)Nc1cccc(-c2csc(Nc3cc(C)ccn3)n2)c1	none (no result: Xi reactivation, LGR2 inh)
CC(=O)c1ccc(NC(=S)NCc2ccc(Cl)cc2Cl)cc1	TROY NFkB inh 57
CCc1cc2c(Sc3nc4ccccc4s3)ncnc2s1	TWEAK-Fn14 inh 94 (no result: Xi reactivation)
COc1ccc(S(=O)(=O)N(CCCN2CCOCC2)Cc2cccc3ccccc23)cc1	TWEAK-Fn14 inh 92 (no result: Xi reactivation, CaV13 ICDI inh, TROY NFkB inh, LGR2 inh)
Cc1cc(C)cc(NC(=O)/C=C/c2ccc([N+](=O)[O-])s2)c1	Xi reactivation inconclusive
CC(C)(C)C(=O)Nc1cc2nn(-c3ccccc3)nc2cc1Cl	TWEAK-Fn14 inh 108.2, TROY NFkB inh 90.7 (no result: Xi reactivation, LGR2 inh)
Cc1nn(C)cc1NC(=O)C[C@@H]1CC[C@@H]2[C@@H](COc3ccc(NC(=O)C(C)C)cc3C(=O)N2C)O1	none (no result: TWEAK-Fn14 inh, CaV13 ICDI inh, TROY NFkB inh)
COc1cccc(-c2ccc3c(c2)[C@H]2[C@H](CCN2C(=O)c2ccc(F)cc2)[C@H](CO)N3)c1	none (no result: TWEAK-Fn14 inh, CaV13 ICDI inh, TROY NFkB inh)
CN(C)C(=O)C[C@H]1C[C@H]2c3cc(NC(=O)NC4CCCC4)ccc3O[C@H]2[C@@H](CO)O1	none (no result: TWEAK-Fn14 inh, CaV13 ICDI inh, TROY NFkB inh)
CN(C)C(=O)c1ccc(-c2ccc3c(c2)[C@H]2[C@H](CCN2C(=O)C2CCC2)[C@@H](CO)N3C)cc1	none (no result: TWEAK-Fn14 inh, CaV13 ICDI inh, TROY NFkB inh)
CN1CCN(c2ccc3sc(-n4ccc5ccccc54)nc3c2)CC1	TWEAK-Fn14 inh 65, TROY NFkB inh 80
NC(=O)c1ccsc1NC(=O)c1ccc(N2CCCC2=O)cc1	LGR2 inh 71.9
COc1ccc(C(C(=O)NC2CCCC2)N(C(=O)c2snc(C(N)=O)c2N)c2ccccc2OC)cc1OC (configuration not stated)	TWEAK-Fn14 inh 53
Cc1ccc(CCNC(=O)c2cccc(N3CCCC3=O)c2)cc1	none (no result: Xi reactivation, CaV13 ICDI inh, LGR2 inh)
Cc1ccc(NS(=O)(=O)c2cc(Br)cnc2N)c(Cl)c1	none
COc1ccc(CC(=O)NC(C)c2nnc(SCc3nc4ccccc4c(=O)[nH]3)n2C)cc1 (configuration not stated)	TWEAK-Fn14 inh 75 (no result: Xi reactivation, TROY NFkB inh, LGR2 inh)
COc1ccccc1C(=O)Nc1ccc2c(c1)C(=O)N(C)[C@H]1CC[C@@H](CC(=O)NCc3ccc(Cl)c(Cl)c3)O[C@H]1CO2	none (no result: TWEAK-Fn14 inh, CaV13 ICDI inh, TROY NFkB inh)
COc1ccc(-c2[nH]c(-c3ccc4c(c3)OCO4)nc2-c2ccccc2)cc1	TROY NFkB inh 60 (no result: Xi reactivation, LGR2 inh)
C[C@@H]1CN([C@@H](C)CO)C(=O)c2cccc(NC(=O)c3cnccn3)c2O[C@H]1CN(C)S(=O)(=O)c1ccccc1	none (no result: TWEAK-Fn14 inh, CaV13 ICDI inh, TROY NFkB inh)
Cc1ccc(C(=O)O/N=C(\N)c2ccccn2)cc1	TWEAK-Fn14 inh 103, TROY NFkB inh 84, LGR2 inh 101
Brc1cccc(CSc2nnc(-c3ccncc3)o2)c1	TWEAK-Fn14 inh 62
O=C(CN1C(=O)CSc2ccc(S(=O)(=O)N3CCCCCC3)cc21)NCCc1ccccc1	none
O=C(Cc1ccccn1)c1ccc(Cl)cc1	none
C[C@H](CO)N1C[C@H](C)[C@@H](CN(C)C(=O)NC2CCCC2)Oc2cc(-c3cncnc3)ccc2S1(=O)=O	none (no result: TWEAK-Fn14 inh, CaV13 ICDI inh, TROY NFkB inh)
CCOC(=O)N1CCN(Cc2nc(N)nc(Nc3ccc(Oc4ccccc4)cc3)n2)CC1	TWEAK-Fn14 inh 52 (no result: Xi reactivation, LGR2 inh)
CC1CC(C)(C)Nc2ccc(N=O)cc21 (configuration not stated)	TWEAK-Fn14 inh 80
CCN(CC)S(=O)(=O)c1cccc(NC(=O)COC(=O)c2[nH]c(C)c(C(C)=O)c2C)c1	TWEAK-Fn14 inh 65
COc1ccc(OC)c(N/C=C/C(=O)c2ccccc2)c1	TWEAK-Fn14 inh 100.7, TROY NFkB inh 80.7, LGR2 inh 95.6
CCOc1cc(/C=C(\CC(=O)O)c2nc3ccccc3s2)ccc1OC	TWEAK-Fn14 inh 62
O=C(CCS(=O)(=O)c1ccc(Cl)cc1)Nc1nccs1	TROY NFkB inh 56.7

Assay outcomes from PubChem.
